pIC50: −log10 of the molar value. The source made the active and inactive calls. No cut-off for these calls is given here.
Tests used:
[1] = Induction of ROS generation in Nf1 defective and Trp53 defective mouse KR158 cells at 10 uM after 6 hrs DCFDA fluorogenic dye-based fluorimetric analysis; assay type: functional
How it was run: (§1)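 Cells plated at 1000/well in black-wall, clear-bottom, polylysine-coated 384-well plates and treated 6 h with 10 μM compound or DMSO control. Carboxymethyl H2DCFDA (10 mM stock in DMSO) added at 25 μM final for the last 1 h. After two PBS washes, cell-associated fluorescence read bottom-mode at Ex 495/Em 529 nm. Result expressed as T/C ratio versus untreated controls, means ± SD.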

[2] = Growth inhibition of Nf1 defective and Trp53 defective mouse K1492 cells after 2 days by XTT assay; settings: K1492, 2 days
[3] = molecular target: RAC-alpha serine/threonine-protein kinase (Mus musculus) (UniProt P31750); assay: Inhibition of AKT phosphorylation in Nf1 defective and Trp53 defective mouse K5001 cells; assay type: cell-based
RAC-alpha serine/threonine-protein kinase (Mus musculus), sequence (P31750 whole entry): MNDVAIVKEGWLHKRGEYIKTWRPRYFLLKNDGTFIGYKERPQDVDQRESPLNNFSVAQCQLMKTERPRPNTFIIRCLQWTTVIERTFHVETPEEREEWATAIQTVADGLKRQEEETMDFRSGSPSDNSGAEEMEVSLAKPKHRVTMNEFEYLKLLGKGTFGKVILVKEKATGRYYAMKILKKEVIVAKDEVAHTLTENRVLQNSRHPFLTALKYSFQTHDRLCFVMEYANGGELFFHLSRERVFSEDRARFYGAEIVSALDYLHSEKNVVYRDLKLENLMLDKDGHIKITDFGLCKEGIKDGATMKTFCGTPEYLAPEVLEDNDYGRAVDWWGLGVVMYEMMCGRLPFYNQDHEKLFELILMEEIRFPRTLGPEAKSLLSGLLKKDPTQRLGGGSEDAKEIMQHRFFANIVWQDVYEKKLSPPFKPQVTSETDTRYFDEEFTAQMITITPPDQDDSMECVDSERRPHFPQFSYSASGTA

[4] = Growth inhibition of Nf1 defective and Trp53 defective mouse K5001 cells after 2 days by XTT assay; settings: K5001, 2 days
KR158 = assay: Induction of apoptosis in Nf1 defective and Trp53 defective mouse KR158 cells assessed as DNA fragmentation at 10 uM up to 48 hrs by ELISA; assay type: functional, cell-based
[5] = Growth inhibition of Nf1 defective and Trp53 defective mouse primary astrocytes after 2 days by XTT assay; settings: Astrocyte
[6] = molecular target: RAC-alpha serine/threonine-protein kinase (Mus musculus) (UniProt P31750); assay: Inhibition of AKT phosphorylation in Nf1 defective and Trp53 defective mouse K1492 cells; assay type: cell-based
[7] = Induction of ROS generation in Nf1 defective and Trp53 defective mouse K5001 cells at 10 uM after 6 hrs by DCFDA fluorogenic dye-based fluorimetric analysis; assay type: functional; how it was run: as §1
[8] = Growth inhibition of Nf1 defective and Trp53 defective mouse KR158 cells after 2 days by XTT assay; settings: KR158, 2 days
[9] = Induction of ROS generation in Nf1 defective and Trp53 defective mouse K1492 cells at 10 uM after 6 hrs DCFDA fluorogenic dye-based fluorimetric analysis; assay type: functional; how it was run: as §1
K5001 = assay: Induction of apoptosis in mouse Nf1 defective and Trp53 defective K5001 cells assessed as DNA fragmentation at 10 uM up to 48 hrs by ELISA; assay type: functional, cell-based
[10] = Growth inhibition of Nf1 defective and Trp53 defective mouse KR158 cells at 80 uM after 2 days by XTT assay; settings: KR158, 2 days, read-out: GI

SMILES	fold change (FC) [1]	pIC50 [2]	inhibition [3]	pIC50 [4]	Activity (KR158)	pIC50 [5]	inhibition [6]	fold change (FC) [7]	pIC50 [8]	fold change (FC) [9]	Activity (K5001)	inhibition of growth at 80 µM [10] [%]
COc1cc2c(cc1OC)[C@@H]1C(=O)c3ccc4c(c3O[C@@H]1CO2)C=CC(C)(C)O4 [DEGUELIN]	3.9	< 4.10	inactive	5.92	inactive	< 4.10	inactive	3.5	4.90	5.6	inactive	–
COc1cc2c(cc1OC)-c1c(oc3c4c(ccc3c1=O)OC(C)(C)C=C4)CO2 [DEHYDRODEGUELIN]	–	< 4.10	inactive	5.92	inactive	< 4.10	inactive	–	< 4.10	–	inactive	40
